# Measured values gathered from unrelated publications.
Structure (SMILES),target or system,test,test system,conditions,measurement,result
O=c1[nH]c(=O)n([C@H]2C[C@H](O)[C@@H](CO)O2)cc1F,Influenza A virus,"viral replication, inhibitor, ELISA","MDCK, H1N1",24 h,IC50,30200 nM
CN[C@H](CC(C)C)C(=O)N[C@H]1C(=O)N[C@@H](CC(N)=O)C(=O)N[C@H]2C(=O)N[C@H]3C(=O)N[C@H](C(=O)N[C@H](C(=O)O)c4cc(O)cc(O)c4-c4cc3ccc4O)[C@H](O)c3ccc(c(Cl)c3)Oc3cc2cc(c3O[C@@H]2O[C@H](CO)[C@@H](O)[C@H](O)[C@H]2O[C@H]2C[C@](C)(N)[C@H](O)[C@H](C)O2)Oc2ccc(cc2Cl)[C@H]1O,Enterococcus,"microbial growth, broth dilution",VRE,,MIC,> 64 µg/mL
Nc1ncn([C@@H]2O[C@H](CO)[C@@H](O)[C@H]2O)c(=O)n1,Influenza A virus,"viral replication, inhibitor, ELISA","MDCK, H1N1",24 h,IC50,3420 nM
NC(=O)c1nc(F)c[nH]c1=O,Influenza A virus,"viral replication, inhibitor","MDCK, H1N1 WSN",,EC50,1570 nM
Nc1ccn([C@@H]2O[C@H](CO)[C@@H](O)C2(F)F)c(=O)n1,Influenza A virus,"viral replication, inhibitor, ELISA","MDCK, H1N1",24 h,IC50,640 nM
CCN(CC)CCCC(C)Nc1ccnc2cc(Cl)ccc12 (stereo not shown),Plasmodium knowlesi,"parasite growth, SYBR Green",,,IC50,19.5 nM
COC(=O)OCOc1c2n(ccc1=O)N([C@@H]1c3ccccc3SCc3c1ccc(F)c3F)[C@@H]1COCCN1C2=O,Influenza A virus,"viral replication, inhibitor",H1N1 PR/8,,EC50,7.57 nM
O=c1c2ccccc2[se]n1-c1ccccc1,Enterovirus A,viral replication,"Vero, EV71",48 h,IC50,7100 nM
CC1=CC(=O)c2c(O)cccc2C1=O,HuCC-A1,"cell growth or viability, MTT",,,IC50,10800 nM
N.N.[Cl][Pt][Cl],SU-DHL-8,"cell growth or viability, ATP luminescence",,72 h,IC50,940 nM
N=C(CC(O)c1cc2c(F)cc(F)cc2c2cc(C(F)(F)F)ccc12)Nc1ccc(F)c(F)c1 (stereo not shown),Plasmodium knowlesi,"parasite growth, SYBR Green",,,IC50,2.4 nM
CC[C@H](C)C[C@H](C)CCCCCCCCC(=O)N[C@H]1C[C@@H](O)[C@@H](NCCN)NC(=O)[C@@H]2[C@@H](O)CCN2C(=O)[C@H]([C@H](O)CCN)NC(=O)[C@H]([C@H](O)[C@@H](O)c2ccc(O)cc2)NC(=O)[C@@H]2C[C@@H](O)CN2C(=O)[C@H]([C@@H](C)O)NC1=O,Pichia kudriavzevii,"microbial killing, broth dilution",ATCC14243,48 h,MFC,4 µg/mL
CC(C)C(=O)OC[C@H]1O[C@@H](n2ccc(NO)nc2=O)[C@H](O)[C@@H]1O,Influenza A virus,"viral replication, inhibitor, ELISA","MDCK, H1N1",24 h,IC50,28300 nM
